Bioassay records: PubChem, several laboratories
KCNQ1 pot: human KCNQ1 channel potentiation or activation | 310,000 tested, 0.35% active | AID 2648 | B-score at 10 µM | CHO-K1 KCNQ1, thallium flux FluxOR fluorescence; stronger effect = higher value;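 active means fluorescence ratio B-score, a plate-corrected score, at least three library SD, with initial intensity B-score within 5 SD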
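assay system = CHO-K1 cells stably expressing KCNQ1 | medium = assay buffer, equal DMSO in all wells | timing = 37 °C overnight plating, 90-min dark dye load, 20-min compound pretreatment | measured by = kinetic FluxOR thallium fluorescence, 10-s 1-Hz baseline, 110-s post-stimulus read | measure = fluorescence change relative to baseline, converted to B score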
Mot1-301 SUMO: inhibitors of SUMOylation pathway: yeast Mot1-301 growth rescue; S. cerevisiae Mot1-301 growth rescue, ATP luminescence, 38.5C; percent above DMSO median, 100 means doubled; growth rescue, % at 18.8 µM; 320,000 tested, 1% active; AID 2716;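 active means every valid replicate shows activation above 250% relative to neutral control wells; inactive means the rest, any valid replicate at or below 250%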;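 further: OY570 slx delta 5 strain wells were the positive control but not used for scaling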
hERG rescue: shields human hERG channel from block by proarrhythmic agents | Q12809 | CHO-hERG, FluxOR thallium flux, dofetilide IC70 present | activation (rescue from dofetilide block), less the hit threshold, % at 10 µM | 310,000 tested, 0.51% active | AID 1511;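 active means activation above the mean of controls blocked by dofetilide plus 5 SD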;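 further: thallium influx through hERG after potassium depolarization seen as dye fluorescence rise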
KCNQ1 block: blocks the human KCNQ1 potassium channel. CHO-K1 KCNQ1, FluxOR thallium flux fluorescence; stronger effect = higher value. 310,000 tested, 1.3% active. AID 2642. B-score at 10 µM;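 active means compounds whose thallium flux B-score, printed positive for inhibition, exceeds three library SD while starting fluorescence stays within three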;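 further: channel opened by potassium depolarization with thallium stimulus after 20 min compound exposure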
AI-2 QS mod: Vibrio harveyi AI-2 quorum sensing modulation; Vibrio harveyi JMH597 AI-2 luminescence/OD600 ratio, 9 h; stronger effect = lower value; strain lacks LuxN and CqsS sensors; 0 = neutral-control median; activity change, % at 7.5 µM; 300,000 tested, 0.4% active; in the data active means activity change below about -75%, passing the limit was not always enough;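 further: luminescence divided by OD600 gain over 9 h not by final OD600 alone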
KCC2 mod: modulators of human KCC2 chloride dependent transport; AID 1456; Q9H2X9; 190,000 tested, 2.2% active; KCC2 cells, thallium flux FluoZin-2 fluorescence; B-score of Tl+ flux slope (higher = more flux/activation; lower = inhibition) at 10 µM;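 active means thallium flux slope and its plate-corrected score both differing from the plate sample mean at a set confidence after two filtering rounds, in either direction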;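 further: slope of fluorescence scaled to starting intensity during 10 to 20 s after thallium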
Target sequence (Q9H2X9 whole entry, looked up): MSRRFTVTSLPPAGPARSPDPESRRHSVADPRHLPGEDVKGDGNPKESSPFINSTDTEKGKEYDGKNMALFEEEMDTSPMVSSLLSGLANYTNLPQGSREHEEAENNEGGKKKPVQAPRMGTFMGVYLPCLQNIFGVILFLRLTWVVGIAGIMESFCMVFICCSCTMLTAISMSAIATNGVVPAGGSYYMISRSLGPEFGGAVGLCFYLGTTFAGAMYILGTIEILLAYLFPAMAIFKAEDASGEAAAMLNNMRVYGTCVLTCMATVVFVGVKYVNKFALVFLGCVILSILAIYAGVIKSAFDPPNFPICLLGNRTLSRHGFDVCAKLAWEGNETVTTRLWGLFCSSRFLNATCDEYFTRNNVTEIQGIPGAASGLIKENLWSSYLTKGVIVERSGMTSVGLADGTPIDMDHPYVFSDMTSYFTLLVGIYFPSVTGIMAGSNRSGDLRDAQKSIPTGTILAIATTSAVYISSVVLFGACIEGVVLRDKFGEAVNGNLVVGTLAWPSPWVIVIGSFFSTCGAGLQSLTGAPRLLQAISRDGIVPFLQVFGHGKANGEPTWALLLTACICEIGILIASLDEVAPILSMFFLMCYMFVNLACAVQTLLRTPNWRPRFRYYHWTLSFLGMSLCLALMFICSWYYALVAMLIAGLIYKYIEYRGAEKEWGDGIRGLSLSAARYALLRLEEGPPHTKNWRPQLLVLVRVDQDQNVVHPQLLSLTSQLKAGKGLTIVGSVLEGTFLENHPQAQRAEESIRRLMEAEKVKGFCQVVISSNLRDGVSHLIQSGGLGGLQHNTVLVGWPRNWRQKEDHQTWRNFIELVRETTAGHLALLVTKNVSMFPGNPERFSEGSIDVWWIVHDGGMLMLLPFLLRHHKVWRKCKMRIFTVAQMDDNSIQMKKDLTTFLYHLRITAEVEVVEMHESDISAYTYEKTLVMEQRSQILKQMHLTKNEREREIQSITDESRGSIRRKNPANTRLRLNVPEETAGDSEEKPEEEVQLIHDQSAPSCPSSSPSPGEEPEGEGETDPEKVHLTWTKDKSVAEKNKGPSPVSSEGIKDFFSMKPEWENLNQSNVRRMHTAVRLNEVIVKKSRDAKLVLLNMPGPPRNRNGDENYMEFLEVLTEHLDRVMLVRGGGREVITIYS
The depositor's hits bear a star; i = inactive; . = not tested or not shown. Only some compounds are listed: those with a hit (about 4.2% of all), similar ones and a draw of the others.

SMILES	KCNQ1 pot	Mot1-301 SUMO	hERG rescue	KCNQ1 block	AI-2 QS mod	KCC2 mod
Fc1ccc2nc(Nc3nc4c(F)cccc4s3)sc2c1	46*	-2	0	i	5	38*
O=C(Nc1ccccc1)Nc1ccc(O)c2ccccc12	i	7	-23	6*	19	.
CCC(CC)C(=O)Nc1nnc(S(=O)(=O)Nc2ccccc2C)s1	i	-7	-6	i	22	.
O=C(O)c1cc(N2C(=O)C3CC=CCC3C2=O)ccc1NCc1cccnc1 (stereo not drawn)	i	23	-10	i	15	-1.4
O=C(NC(=S)NCc1ccccc1)c1cccs1	16*	195	16*	i	10	.
CCCSC(=S)c1c(C)[nH]n(-c2ccccc2)c1=O	16*	43	27*	i	4	.
COc1ccc(C(=O)N2CCN(c3nnnn3-c3ccccc3)CC2)cc1OC	i	-10	-10	i	12	1.4
COc1ccccc1CN1CC(C(=O)NCc2cccnc2)CC1=O (stereo not drawn)	i	-18	-4	i	11	-0.32
O=S(=O)(Nc1nc(-c2sccc2Cl)cs1)c1cc(Cl)ccc1Cl	47*	0	47*	i	-21	.
CS(=O)(=O)N1CCCC(C(=O)Nc2ccc(Br)cc2F)C1 (stereo not drawn)	i	8	-2	i	40	1.1
Cc1ccc(CN2CCN(Cc3cccc4nccnc34)CC2CCO)cc1 (stereo not drawn)	i	5	-6	i	14	-0.32
Cn1c(SCC(=O)c2ccc(-c3ccccc3)cc2)nnc1-c1ccco1	i	-15	-2	i	23	-1.7
O=C1NC(=O)/C(=C/c2cc3c(cc2Br)OCO3)S1	i	-15	7.0*	i	5	.
O=C(O)/C=C/C(=O)Nc1ccc(-c2ccccc2)cc1	i	-10	-6	i	44	-0.17
Cc1nn(-c2ccccc2)c(N2CCCC2)c1/C=N/NC(=O)c1cc2ccccc2cc1O	i	-8	-26	11*	11	-1.4
Cc1ccc(NC2=C/C(=N/S(=O)(=O)c3cccs3)c3ccccc3C2=O)cc1C	i	-15	-7	i	2	0.21
C#CCNC(=O)C1=C[C@@H](c2cn(C(C)=O)c3ccccc23)C[C@@H](OCc2ccc(CO)cc2)O1	i	2	-8	i	18	-1.2
COc1ccc(C(=O)N[C@H](C(=O)Nc2ccc(S(=O)(=O)N3CCOCC3)cc2)C(C)C)cc1	i	339*	-15	i	17	-1.7
Cc1ccccc1/C=c1\s/c(=C\C(=O)C(C)(C)C)[nH]c1=O	i	-10	0	i	16	10*
CCn1c(=O)c(C(=O)NCCc2ccc(OC)c(OC)c2)c(O)c2ccccc21	i	13	-11	i	-4	.
COc1ccc(Br)cc1/C=N/N1CCN(Cc2ccccc2Cl)CC1	i	14	-1	8*	-4	.
Cc1c(/C=N/Nc2nc3ccccc3[nH]2)c2ccccc2n1C	i	15	-17	7*	16	-0.48
COc1ccc(S(=O)(=O)N2CCC(C(=O)NCCCc3ccccc3)CC2)cc1	i	-10	-1	i	71	.
CN1CCN(C(c2ccc(Br)cc2)c2cc(Cl)c3cccnc3c2O)CC1 (stereo not drawn)	i	268	-1	i	-141*	.
CS(=O)(=O)c1sc(C#N)c2c1C(=O)CC(c1ccccc1)C2 (stereo not drawn)	27*	358	-10	i	-14	.
Oc1cccc(/C=N/N(Cc2ccccc2)c2ccccc2)c1	i	132	-15	6*	.	0.61
CC(=O)N(CCCNC(=O)c1ccccc1)C(=O)c1ccccc1	i	-6	-4	i	13	.
CCN(CC)CCN(C(=O)c1ccc2c(c1)CCCC2)c1nc2ccc(OC)cc2s1	i	-1	-29	12*	7	.
O=C(Nc1ccccc1Cl)C(Cl)C(=O)c1ccccc1 (stereo not drawn)	.	.	.	.	.	0.36
